Measurements: ChEMBL document CHEMBL4339193, “Phenotypic Screening-Based Identification of 3,4-Disubstituted Piperidine Derivatives as Macrophage M2 Polarization Modulators: An Opportunity for Treating Multiple Sclerosis” (J Med Chem, 2019)
The source made the active and inactive calls.

Legend:
[1] = AUC (0 to t) in Sprague-Dawley rat at 50 mg/kg, po administered as single dose via gavage by LC/MS analysis; assay type: ADME, organism-based; conditions: in vivo
Summary of the method: (§1)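 Single dose in rats; venous blood (100 µL) drawn at 0, 0.5, 1, 2, 4, 8 and 12 h, plasma separated by centrifugation and held at -20 °C. Compound measured by LC/MS; Cmax, Tmax, t1/2 and AUC derived from the concentration–time data.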

BMDM [2] = assay: Modulation of M2 polarization in C57BL/6J mouse BMDM cells assessed as up regulation of CD206 expression at 300 nM measured after 24 hrs by FACS analysis; assay type: functional, cell-based
Summary of the method: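 BMDMs exposed to compound (300 nM, or a range of concentrations) for 24 h. Stained for F4/80 and CD206; % CD206+F4/80+ cells read by flow cytometry. Mean ± SEM, at least three independent experiments.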

Mus musculus [3] = assay: (§2) Antiinflammatory activity in C57BL/6J mouse model of MOG (35 to 55 residues)/pertussis toxin/complete Freund's adjuvant-induced experimental allergic encephalomyelitis assessed as effect on Treg cell population in spleen by measuring change in CD4 level at 200 mg/kg, ig administered daily starting from 7 days post-immunization measured after 13 to 19 days post-immunization by flow cytometry analysis; assay type: functional, organism-based
Summary of the method: (§3)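 MOG35-55/CFA EAE mice were dosed daily in saline from day 7 and sampled between days 13 and 19. Spleens and dLNs were mechanically dissociated to single cells. CNS cells came from collagenase IV digestion and a 70%/30% Percoll gradient. Cells were surface-stained with fluorochrome antibodies, including CD4, CD11b, CD11c and MHC-II, and analysed by flow cytometry.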

[4] = AUC (0 to infinity) in Sprague-Dawley rat at 10 mg/kg, iv administered as single dose by LC/MS analysis; assay type: ADME, organism-based; design: dose 10 mg/kg, time infinity, route intravenous; conditions: in vivo; summary of the method: as §1
BMDM [5] = assay: Modulation of M2 polarization in C57BL/6J mouse BMDM cells assessed as up regulation of Mrc1 mRNA expression at 300 nM measured after 24 hrs by qRT-PCR analysis; assay type: functional, cell-based
Summary of the method: (§4)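 BMDMs treated 24 h with 300 nM compound at 37 °C, 5% CO2. Trizol RNA extraction, then qRT-PCR for Arg1, Mrc1 and Fizz1 mRNA. Mean ± SEM.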

BMDM [6] = assay: Modulation of M2 polarization in C57BL/6J mouse BMDM cells assessed as up regulation of YM1 expression at 300 nM measured after 4 to 24 hrs by Western blot analysis; assay type: functional, cell-based
Summary of the method: (§5)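 BMDMs lysed in pH 7.6 buffer with 1% Triton X-100, phosphatase inhibitor and 1 mM PMSF. Proteins separated by SDS-PAGE, blotted to PVDF and probed with anti-Arg-1, anti-Ym1 or anti-TNF-α, then ECL detection; GAPDH as loading control.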

RAW264.7 [7] = assay: Modulation of M2 polarization in mouse RAW264.7 cells assessed as up regulation of MRC1 mRNA expression at 300 nM measured after 24 hrs by qRT-PCR analysis; assay type: functional, cell-based
BMDM [8] = assay: Antiinflammatory activity in LPS-induced C57BL/6J mouse BMDM cells assessed as suppression of M1 macrophage-stimulated Th1 cell population by measuring decrease in IFNgamma level at 300 nM measured after 48 hrs by ELISA; assay type: functional, cell-based
Summary of the method: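 Supernatant collected from the 72 h coculture of CFSE-labelled naïve CD4+ T cells (anti-CD3/anti-CD28, 500 ng/ml each, 1:1) with BMDMs pretreated 48 h with 50 ng/ml LPS plus 300 nM compound. IFN-γ or IL-17A quantified by ELISA. Mean ± SEM, at least three independent experiments.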

Mus musculus [9] = assay: as §2, with “reduction” for “effect on Treg cell population”, “demyelination” for “spleen by measuring change”, “spinal cord” for “CD4 level”, “14” for “13 to 19”, “LFB staining based microscopic” for “flow cytometry”; assay type: functional, organism-based
Summary of the method: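 EAE mice dosed daily in saline from day 7 were perfused with PBS and fixed in 4% PFA on day 14; spinal cords were taken. For LFB, frozen OCT sections sat 3 h in 0.1% Luxol Fast Blue at 56-60°C, were differentiated in 0.05% lithium carbonate for 10-12 s, cleared in 70% ethanol, dehydrated and mounted. For H&E, paraffin sections were stained to assess inflammation.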

BMDM [10] = assay: Inhibition of LPS-induced M1 polarization in C57BL/6J mouse BMDM cells assessed as down regulation of Inos mRNA expression at 300 nM measured after 24 hrs by qRT-PCR analysis; assay type: functional, cell-based
Summary of the method: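 BMDMs pre-incubated 24 h with 50 ng/ml LPS to induce M1, then treated 24 h with 300 nM compound. Total RNA extracted with Trizol; Mcp1, Inos and Cd86 mRNA measured by qRT-PCR. Mean ± SEM.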

RAW264.7 [11] = assay: Modulation of M2 polarization in mouse RAW264.7 cells assessed as change in Arg1 mRNA expression at 300 nM measured after 24 hrs by qRT-PCR analysis relative to control; assay type: functional
Summary of the method: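 RAW264.7 cells (DMEM, 10% FBS) given 300 nM compound for 24 h; IL-4 20 ng/ml as positive control. Arg1 mRNA measured by qRT-PCR; fold change = expression in dosed group / expression in untreated control.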

RAW264.7 [12] = assay: Inhibition of M1 polarization in mouse RAW264.7 cells assessed as down regulation of IL1R2 mRNA expression at 300 nM measured after 24 hrs by qRT-PCR analysis; assay type: functional, cell-based
RAW264.7 [13] = assay: Modulation of M2 polarization in mouse RAW264.7 cells assessed as up regulation of CCR7 mRNA expression at 300 nM measured after 24 hrs by qRT-PCR analysis; assay type: functional, cell-based
[14] = Cmax in Sprague-Dawley rat at 50 mg/kg, po administered as single dose via gavage by LC/MS analysis; assay type: ADME, organism-based; design: dose 50 mg/kg, route oral; conditions: in vivo; summary of the method: as §1
RAW264.7 [15] = assay: Inhibition of LPS-induced M1 polarization in mouse RAW264.7 cells assessed as down regulation of Mcp1 mRNA expression at 300 nM measured after 24 hrs by qRT-PCR analysis relative to control; assay type: functional, cell-based
Summary of the method: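 RAW264.7 cells pre-treated with LPS (50 ng/ml) for 24 h, then given 300 nM compound for 24 h. Mcp1 mRNA quantified by qRT-PCR relative to control. Mean ± SEM.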

BMDM [16] = assay: Modulation of M2 polarization in C57BL/6J mouse BMDM cells assessed as up regulation of Arg1 expression at 300 nM measured after 4 to 24 hrs by Western blot analysis; assay type: functional, cell-based; summary of the method: as §5
Mus musculus [17] = assay: as §2, with “dendritic” for “Treg”, “draining lymph nodes” for “spleen”, “CD11c” for “CD4”; assay type: functional, organism-based; summary of the method: as §3
BMDM [18] = assay: Modulation of M2 polarization in C57BL/6J mouse BMDM cells assessed as up regulation of Arg1 mRNA expression at 300 nM measured after 24 hrs by qRT-PCR analysis; assay type: functional, cell-based; summary of the method: as §4
Mus musculus [19] = assay: as §2, with “CNS” for “spleen”; assay type: functional, organism-based; summary of the method: as §3
RAW264.7 [20] = assay: Modulation of M2 polarization in mouse RAW264.7 cells assessed as up regulation of IL13 mRNA expression at 300 nM measured after 24 hrs by qRT-PCR analysis; assay type: functional, cell-based

Cl.Cn1ncc(Cl)c1-c1ccc(C(=O)N[C@@H]2CNCC[C@H]2c2cccc(F)c2)cc1
313 ng/mL: Cmax [14]
4670 ng·h/mL: AUC(0-t) [1]
13.97: fold change (FC) (RAW264.7 [11])
inactive: Activity (Mus musculus [3]) | Activity (Mus musculus [17]) | Activity (Mus musculus [19])
active: Activity (BMDM [2]) | Activity (BMDM [5]) | Activity (BMDM [6]) | Activity (RAW264.7 [7]) | Activity (BMDM [8]) | Activity (Mus musculus [9]) | inhibition (BMDM [10]) | inhibition (RAW264.7 [12]) | Activity (RAW264.7 [13]) | inhibition (RAW264.7 [15]) | Activity (BMDM [16]) | Activity (BMDM [18]) | Activity (RAW264.7 [20])
1870 ng·h/mL: AUC(0-inf) [4]
